# Assay results published in ChEMBL document CHEMBL4842317, “Discovery of novel 3-hydroxyandrosta-5,7-Diene-17-Carboxylic acid derivatives as anti-inflammatory bowel diseases (IBD) agents” (Eur J Med Chem, 2021).
# Activity calls are given as the source filed them. No cut-off for these calls is given here.
# Assays:
# RAW264.7 [1] = assay: Cytotoxicity against mouse RAW264.7 cells assessed as reduction in cell viability at 3 to 100 uM incubated for 24 hrs by MTT assay; assay type: cell-based; conditions: raw264.7, 24 h, dose 3-100 µM
# Method in brief: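 RAW 264.7 cells are seeded at 1.0 × 10^4 per well and incubated overnight. Compounds are added at concentrations from 100 μM downward, with or without LPS (100 ng/mL), for 24 h. MTT (0.5 mg/mL) is added for 4 h and the formazan is dissolved in DMSO for the read-out.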
# RAW264.7 [2] = assay: Antiinflammatory activity against mouse RAW264.7 cells assessed as inhibition of LPS-induced iNOS mRNA expression at 20 uM incubated for 8 hrs in presence of LPS by qRT-PCR analysis; assay type: functional, cell-based
# Method in brief: (§1)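 RAW 264.7 cells are grown 12 h in six-well plates, then exposed to LPS (100 ng/ml) plus compound for 8 h. Reverse transcription is followed by SYBR Green qPCR with GAPDH as internal control. Relative expression is calculated by 2^-ΔΔCT versus the untreated control. Mean + SD from three independent experiments.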
# RAW264.7 [3] = assay: Antiinflammatory activity against mouse RAW264.7 cells assessed as inhibition of LPS-induced iNOS mRNA expression incubated for 8 hrs in presence of LPS by qRT-PCR analysis; assay type: functional, cell-based; conditions: dose 0.31-20 µM; method in brief: as §1
# RAW264.7 [4] = assay: Antiinflammatory activity against mouse RAW264.7 cells assessed as decrease in LPS-induced IL-1beta mRNA expression at 20 uM in presence of LPS by qRT-PCR analysis; assay type: functional, cell-based; method in brief: as §1
# RAW264.7 [5] = assay: Antiinflammatory activity against mouse RAW264.7 cells assessed as decrease in LPS-induced IL-6 mRNA expression at 20 uM in presence of LPS by qRT-PCR analysis; assay type: functional, cell-based; method in brief: as §1
# RAW264.7 [6] = assay: Antiinflammatory activity against mouse RAW264.7 cells assessed as decrease in LPS-induced TNF-alpha mRNA expression at 20 uM in presence of LPS by qRT-PCR analysis; assay type: functional, cell-based; method in brief: as §1
# RAW264.7 [7] = assay: Antiinflammatory activity against mouse RAW264.7 cells assessed as decrease in LPS-induced NF-kappB mRNA expression at 20 uM in presence of LPS by qRT-PCR analysis; assay type: functional, cell-based; method in brief: as §1
# RAW264.7 [8] = assay: Inhibition of PI3K/Akt signaling in mouse RAW264.7 cells assessed as inhibition of LPS-induced Akt phosphorylation at 1.25 uM in presence of LPS by western blot analysis; assay type: cell-based
# Method in brief: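 Lysates of LPS-stimulated RAW 264.7 cells (20–30 μg protein) are run on 10% SDS-PAGE, blotted, blocked with 5% milk, probed overnight at 4 °C (1:5,000), then detected with HRP secondary and ECL. Actin, GAPDH or H3 (nuclear fraction) serve as loading controls, with densitometry ratios. Blots are representative of three independent experiments; mean + SD (n = 3).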
# Mus musculus [9] = assay: Antiinflammatory activity against DSS-induced colitis C57BL/6 mouse assessed as decrease in p-IkB alpha level in colon at 50 mg/kg, ip administered for 7 days by western blot analysis; assay type: functional, organism-based; conditions: time 7.0 day
# Method in brief: (§2)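 Male C57BL/6 mice, 6 weeks old, 5 per group, given 3.5% DSS solution plus daily intraperitoneal drug (100 μL, in saline/castor oil/ethanol/DMSO 70:10:15:5) for 7 days. Colons collected after sacrifice. IL-1β is normalised per milligram of colonic protein. p-IκB-α and p-p65 in colonic protein are measured by Western blot. Bars give mean + SD.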
# Mus musculus [10] = assay: Antiinflammatory activity against DSS-induced colitis C57BL/6 mouse assessed as decrease in p-p65 level in colon at 25 mg/kg, ip administered for 7 days by western blot analysis; assay type: functional, organism-based; conditions: time 7.0 day; method in brief: as §2
smiles,measurement,setting,value
C[C@]12CC[C@H]3[C@@H](CC=C4C[C@@H](O)CC[C@@]43C)[C@@H]1CC[C@@H]2C(=O)n1ccnc1,Activity,RAW264.7 [1],Non-Toxic
same,Activity,RAW264.7 [2],Active
same,Activity,RAW264.7 [3],Dose-Dependent Effect
same,Activity,RAW264.7 [4],Active
same,Activity,RAW264.7 [5],Active
same,Activity,RAW264.7 [6],inactive
same,Activity,RAW264.7 [7],Active
same,inhibition,RAW264.7 [8],Active
same,Activity,Mus musculus [9],Active
same,Activity,Mus musculus [10],Active
